Source: PubChem BioAssay
An excerpt weighted towards active compounds, which were near 3.1% of everything screened.
hERG rescue = compounds protecting human hERG from proarrhythmic drug block. CHO-hERG, FluxOR thallium flux, dofetilide IC70 present. activation (rescue from dofetilide block), less the hit threshold, % at 10 µM. hit rate 0.51% among 310,000. AID 1511;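 active means activation above the mean of controls blocked by dofetilide plus 5 SD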;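 further: thallium influx through hERG after potassium depolarization seen as dye fluorescence rise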
KCNK3 block = human KCNK3 channel inhibition, primary screen; O14649; CHO-KCNK3 thallium flux, FluxOR fluorescence; hits give low values; B-score at 10 µM; hit rate 0.84% among 340,000;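 active means B-score under library mean minus 4 SD, starting fluorescence ratio at most library mean plus 5 SD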;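 further: more negative B-score means stronger inhibition of thallium flux through KCNK3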
KCNK9 block = blocks the human KCNK9 two-pore domain potassium channel; HEK293 KCNK9, FluxOR thallium flux fluorescence; hits give low values; B-score at 10 µM; hit rate 1.2% among 310,000; AID 488922;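 active means ratio B-score over 3 SD below the library mean, with starting fluorescence within 5 SD of its mean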;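 further: negative B-score means less thallium flux so channel inhibition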
Target sequence (Q9NPC2 whole entry, looked up, the tested form may be a part): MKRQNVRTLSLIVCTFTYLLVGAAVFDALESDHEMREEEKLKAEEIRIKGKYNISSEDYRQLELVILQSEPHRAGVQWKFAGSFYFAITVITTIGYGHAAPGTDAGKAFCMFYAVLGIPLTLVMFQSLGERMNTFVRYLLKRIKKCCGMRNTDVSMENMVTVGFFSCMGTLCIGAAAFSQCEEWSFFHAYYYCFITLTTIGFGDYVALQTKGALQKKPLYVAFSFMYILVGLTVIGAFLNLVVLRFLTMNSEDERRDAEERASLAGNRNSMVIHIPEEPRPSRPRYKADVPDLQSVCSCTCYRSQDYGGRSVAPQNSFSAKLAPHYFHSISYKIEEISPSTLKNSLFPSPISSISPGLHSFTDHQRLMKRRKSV
KCNQ1 inh = inhibitors of human KCNQ1 potassium channel. P51787. B-score at 10 µM. hit rate 1.3% among 310,000. AID 2642. CHO-K1 KCNQ1, FluxOR thallium flux fluorescence; hits give high values;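 active means compounds whose thallium flux B-score, printed positive for inhibition, exceeds three library SD while starting fluorescence stays within three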;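 further: channel opened by potassium depolarization with thallium stimulus after 20 min compound exposure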
KCNQ1 pot = potentiates or activates the human KCNQ1 potassium channel. CHO-K1 KCNQ1, thallium flux FluxOR fluorescence; hits give high values. hit rate 0.35% among 310,000. B-score at 10 µM. AID 2648;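 active means fluorescence ratio B-score, a plate-corrected score, at least three library SD, with initial intensity B-score within 5 SD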
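Assay system: CHO-K1 cells stably expressing KCNQ1; Medium: assay buffer with matched DMSO; Also added: K+/Tl+ depolarizing stimulus; Dosing: single dose; Timing: dye 90 min, compound 20 min, room temperature; Measured by: kinetic FluxOR thallium fluorescence, 10-s 1-Hz baseline, 110-s post-stimulus read; Read-out: peak-minus-minimum fluorescence over initial fluorescence, negative-control normalized, B-scored.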
An asterisk follows results filed as active; i = inactive; x = not tested or not shown.

SMILES | hERG rescue | KCNK3 block | KCNK9 block | KCNQ1 inh | KCNQ1 pot
O=C(NC(=S)N1CCN(c2ccc(C(F)(F)F)cc2[N+](=O)[O-])CC1)c1cccs1 | 3 | i | i | i | 10*
CN(C)S(=O)(=O)c1ccc(Cl)c(C(=O)Nc2ccccc2[N+](=O)[O-])c1 | -14 | i | i | i | i
OCCN(CCO)CC(O)COCCC12CC3CC(CC(C3)C1)C2 (stereo not drawn) | -16 | i | i | 8* | i
O=C(Nc1ccc(F)cc1)c1cccc2c1C(=O)N(CC1CCCO1)C2 (stereo not drawn) | -6 | i | i | i | i
CC(Sc1nnnn1-c1ccc(O)cc1)C(=O)NC1CCCCC1C (stereo not drawn) | -13 | i | i | i | i
CC(C)N(Cc1ccccc1)C(=O)CN1c2cccc3cccc(c23)S1(=O)=O | x | -10* | x | x | x
S=c1nc(COc2ccccc2)[nH]c2ccccc12 | 76* | i | i | i | 92*
Cc1cc(C)nc(N/C(=N\S(=O)(=O)Cc2ccccc2)Nc2cccc(Cl)c2C)n1 | -17 | i | i | i | i
O=C(Nc1ccc(Cl)c(Cl)c1)C1=Cc2ccccc2OC1 | -10 | i | i | 7* | i
CCc1cc(=O)oc2cc(C)cc(OC(C)C(=O)NCCCn3ccnc3)c12 (stereo not drawn) | -7 | i | i | i | i
CC(=O)Nc1ccc(N(CC(=O)NC2CCCCC2)C(=O)Cn2nnc(-c3ccccc3)n2)cc1 | -8 | i | i | i | i
CCC(NC(=O)c1[nH]c(C)c(C(C)=O)c1C)c1ccc(Br)cc1 (stereo not drawn) | -12 | i | i | 6* | i
Cc1ccc(S(=O)(=O)N2CCC(=O)N(C(CO)Cc3ccccc3)CC2)cc1 (stereo not drawn) | -7 | i | i | i | i
O=C1S/C(=C/c2ccc(N3CCOCC3)o2)C(=O)N1Cc1ccc(F)cc1 | -12 | i | i | i | i
CC(=O)c1ccc2c3c(cc(C)c2c1)CCCC3 | x | i | x | x | x
CN(CC(=O)NCc1cccc(F)c1)C(=O)c1ccco1 | 6.5* | i | i | i | i
O=C(Nc1ccc2[nH]c(=S)sc2c1)Nc1ccccc1F | 11* | i | i | i | 15*
COc1ccc(OCC(=O)Nc2cc(OC)ccc2N2CCCCC2)cc1 | -4 | i | -7.9* | i | i
CN1CCN(NC(=O)Nc2cccc(F)c2)CC1 | -7 | i | i | 8* | i
CC(C)[C@H](NS(=O)(=O)c1cccc(Cl)c1)C(=O)OCC(=O)NC(=O)CN1CCCC1=O | x | i | x | x | x
O=C(NNC(=S)Nc1ccc(Cl)cc1)c1ccccc1OC(F)F | -11 | i | i | 8* | i
Cc1ccc(C)c(N2CCN(C(=O)CCc3nc(-c4ccccc4Cl)no3)CC2)c1 | x | i | x | x | x
CCc1cc(=O)[nH]c(SCc2ccc(C)cc2)n1 | 4.9* | i | i | i | i
O=C(CSc1ccccc1Cl)N1CCOCC1 | -4 | i | i | i | i
O=C(c1ccc(F)cc1)N1CCN(c2ccccn2)CC1 | -7 | i | i | i | i
SMILES | hERG rescue | KCNK3 block | KCNK9 block | KCNQ1 inh | KCNQ1 pot
CC1CC1c1ccc(/C=C(\C#N)C(=O)Nc2ccccc2Cl)o1 (stereo not drawn) | -13 | i | i | i | i
Cc1ccc(C(=O)NCC(=O)OCCCOC(=O)CNC(=O)c2ccc(C)cc2)cc1 | -18 | i | i | i | i
COc1cccc(C(=O)NCCS(=O)(=O)N2CCN(C(=O)c3ccco3)CC2)c1 | -6 | i | i | i | i
NCC12CC3CC(C1)CC(c1ccc(Cl)cc1)(C3)C2 | -37 | i | -7.2* | i | i
CSc1ccc(/C=N/NC(=O)c2cccs2)cc1 | 25* | i | i | i | 46*
CC(=O)N/C(=C\c1ccccc1)C(=O)OCC(=O)Nc1cc(S(=O)(=O)N(C)C)ccc1C | -16 | i | i | i | i
CCOC(=O)c1sc(NC(=O)c2ccccc2C(=O)O)c(C(=O)OCC)c1C | -2 | i | i | i | 8*
CC(=O)c1ccc(-n2nncc2-c2ccc([N+](=O)[O-])cc2)cc1 | 5.5* | i | i | i | i
Brc1cccc(C=Nc2cccc3ncccc23)c1 | -11 | i | i | i | i
